Results reported in ChEMBL document CHEMBL1125658, “Synthesis and properties of some peptide analogues of actinomycin D” (1991).
≈ marks a conversion by molar mass, not a printed value. Starred links: 1 amine or outer side, 2 acyl side, 3 side chain; linkers in the order of their positions; H or OH if unused. Positions of bridges follow the written chain, without caps; N, C: chain ends. Non-standard residues stand in square brackets, D forms with d. Residues, ends and D or L forms follow the SMILES beside them. Chains are numbered I, II in the order given. Actinocin(1to9) = Cc1c2oc3c(C)ccc(C(=O)[*:2])c3nc-2c(C(=O)[*:1])c(N)c1=O; NMeV = CN[C@H](C(=O)O)C(C)C; Sar = CNCC(=O)O

How the values were obtained:
Type in all cases: functional
Bacillus subtilis = test: Compound was tested for its antibacterial activity against Bacillus subtilis
Summary of the method: (§1)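 Overnight culture in trypticase soy broth at 37 °C, 0.1 mL subcultured into 50 mL fresh TSB and grown 8 h. Then 0.1 mL of the rapidly growing culture was diluted into a further 50 mL TSB. 0.1 mL of this dilution inoculated into 2 mL TSB per tube for MIC determination.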

Staphylococcus aureus = test: Compound was tested for its antibacterial activity against Staphylococcus aureus; summary of the method: as §1
Mus musculus = test: Compound was tested in vivo for its antitumor activity against B16 melanocarcinoma in mice by determining its median survival time at dose of 0.256 mg/Kg

Row | Compound | MIC (Bacillus subtilis) [µg/mL] | MIC (Staphylococcus aureus) [µg/mL] | T/C (Mus musculus)
1 | Cc1c2oc3c(C)ccc(C(=O)N[C@@H]4C(=O)N[C@H](C(C)C)C(=O)N5CCC[C@H]5C(=O)N(C)CC(=O)N(C)[C@@H](CC(C)C)C(=O)O[C@@H]4C)c3nc-2c(C(=O)N[C@@H]2C(=O)N[C@H](C(C)C)C(=O)N3CCC[C@H]3C(=O)N(C)CC(=O)N(C)[C@@H](CC(C)C)C(=O)O[C@@H]2C)c(N)c1=O | 0.2 (≈ 0.156 µM) | 0.5 (≈ 0.39 µM) | 
2 | Cc1c2oc3c(C)ccc(C(=O)N[C@@H]4C(=O)N[C@H](C(C)C)C(=O)N5CCC[C@H]5C(=O)N(C)CC(=O)N(C)[C@@H](C(C)C)C(=O)O[C@@H]4C)c3nc-2c(C(=O)N[C@@H]2C(=O)N[C@H](C(C)C)C(=O)N3CCC[C@H]3C(=O)N(C)CC(=O)N(C)[C@@H](C(C)C)C(=O)O[C@@H]2C)c(N)c1=O [DACTINOMYCIN] (I: T[dV]P[Sar][NMeV] / II: T[dV]P[Sar][NMeV]; ester I:1-I:C, II:1-II:C; linker I:N-II:N via Actinocin(1to9)) | 0.09 (≈ 0.0717 µM) | 0.25 (≈ 0.199 µM) | 165
